A selection: hits, their analogues and other compounds. The true share with any hit is near 1.2%.
SR-BI DiI inh – inhibitors of mouse SR-BI mediated HDL lipid uptake. Q61009. AID 488896. ldlA[mSR-BI] CHO cells, DiI-HDL uptake fluorescence, 3 h. actives 0.96% (n = 320,000). inhibition, % at 12.5 µM;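 active means mean replicate inhibition of at least 70% and a set share of replicates each scoring 70 or more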;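 further: 0% = median of neutral control wells and 100% = median of positive control wells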
Target sequence (Q61009 whole entry, looked up): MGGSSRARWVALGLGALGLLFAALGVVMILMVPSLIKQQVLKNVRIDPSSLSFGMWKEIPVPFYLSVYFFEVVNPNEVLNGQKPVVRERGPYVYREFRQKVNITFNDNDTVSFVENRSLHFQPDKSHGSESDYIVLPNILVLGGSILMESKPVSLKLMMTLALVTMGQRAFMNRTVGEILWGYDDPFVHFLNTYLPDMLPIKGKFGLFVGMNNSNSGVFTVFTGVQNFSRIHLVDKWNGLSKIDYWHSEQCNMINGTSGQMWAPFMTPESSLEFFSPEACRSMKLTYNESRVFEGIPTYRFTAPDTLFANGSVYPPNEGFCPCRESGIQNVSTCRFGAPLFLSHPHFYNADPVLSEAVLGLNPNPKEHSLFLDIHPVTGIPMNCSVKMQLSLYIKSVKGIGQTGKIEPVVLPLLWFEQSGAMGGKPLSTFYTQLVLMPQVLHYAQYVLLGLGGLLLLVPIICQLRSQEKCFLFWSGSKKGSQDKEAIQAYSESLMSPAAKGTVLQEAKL
FN deposition inh – fibronectin deposition inhibition; AH1F fibroblasts, Alexa488-fibronectin deposition fluorescence, overnight; inhibition, % at 12.6 µM; actives 0.086% (n = 350,000);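 active means mean inhibition across replicates of 30% or more, regardless of how many single replicates reach that level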;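 further: positive control wells lacked labelled fibronectin entirely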
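Assay system: AH1F fibroblasts / Quantity: 10000 cells per well / Medium: DMEM plus 2% serum, read in PBS / Reagent: labelled fibronectin 24 nM / Dosing: single dose, pinned / Times: 1 h cell attachment, overnight exposure to compound and label / Signal: fluorescence, ex 485 nm, em 525 nm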
Efflux pump inh – blocks antifungal efflux pumps in multiplex yeast assay; S. cerevisiae Candida pump triplex, Nile Red efflux; inhibition, % at 10 µM; actives 0.44% (n = 330,000);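 active means plate passing quality check with inhibition over a set limit, or well fluorescence over plate mean plus 4 SD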;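 further: Nile Red retained in pooled yeast measured as flow cytometry median fluorescence; 0% = buffer negative control and 100% = Enniatin B positive control; higher means more Nile Red kept so more efflux inhibition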
SR-BI DiI-HDL act – enhances SR-BI lipid uptake from DiI-HDL; activation, % at 12.5 µM; CHO ldlA[mSR-BI] cells, DiI-HDL uptake fluorescence, 3 h; 100 = double the neutral-control signal; actives 0.096% (n = 320,000);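 active means mean replicate activation of at least 60% and every replicate at or above 60%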;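 further: 0% = median plate neutral-control signal and 100% = twice that signal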
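Assay system: LDL receptor-deficient CHO ldlA cells overexpressing murine SR-BI / Medium: BSA-supplemented, HEPES-buffered Ham's F12, pH 7.4 / Probe or stimulus: DiI-labelled HDL at 10 µg/mL final / Timing: compound with DiI-HDL co-incubation, 3 h at 37 °C / Technique: bottom-read cell fluorescence after medium removal, ex 550/em 595 nm / Measure: HDL uptake via cellular fluorescence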
CaV13 FRET inh – Primary screen for inhibitors of IQ motif and Ca2+-dependent inactivation inhibitor domain binding in CACNA1D, Förster resonance energy transfer in living cells, …. actives 0.098% (n = 340,000). inhibition, % at 12.3 µM. HEK cells, CFP/YFP FRET ICDI-IQ, plate reader, 10 min; percent FRET-ratio fall versus neutral wells. AID 743397;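 active means mean replicate inhibition of at least 30% and at least 1% of replicates passing that level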;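 further: 0% = median of the neutral control wells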
* marks the source's active call; other numbers are inactive results.

Cc1nnc(SCCC(C)C)[nH]c1=O was read as SR-BI DiI inh -95.8, FN deposition inh 2.4, Efflux pump inh -0.1, SR-BI DiI-HDL act 95.8* and CaV13 FRET inh -4.2.
`COc1ccc(NC(=O)Nc2cccc3c2O[C@@H](CN(C)C(=O)NC2CCCCC2)[C@H](C)CN([C@@H](C)CO)C3=O)cc1` gave FN deposition inh -3.4.
Screening CCOc1ccc(S(=O)(=O)N(C)c2ccc(OCC(=O)Nc3nc(-c4cc(OC)ccc4OC)cs3)cc2)cc1 returned SR-BI DiI inh 82.0*, FN deposition inh 0.8, Efflux pump inh 0.1, SR-BI DiI-HDL act -82.0 and CaV13 FRET inh -4.6.
`CCN1CCc2c(OCC(=O)N3CCC(C)CC3)cccc2C1=O` gave SR-BI DiI inh 1.9, Efflux pump inh -0.1, SR-BI DiI-HDL act -1.9 and CaV13 FRET inh -6.9.
`O=C(CSc1nn(-c2ccc(Cl)cc2)c(=S)s1)N1CCN(C(=O)c2ccco2)CC1` gave SR-BI DiI inh 84.4*, Efflux pump inh 0.0 and SR-BI DiI-HDL act -84.4.
Cc1cc(C(=O)N/N=C/c2cc([N+](=O)[O-])ccc2O)c2ccccc2n1 was read as SR-BI DiI inh 118.1*, Efflux pump inh 0.2, SR-BI DiI-HDL act -118.1 and CaV13 FRET inh -10.2.
`O=[N+]([O-])c1ccc(O)c(/C=N/NC(=S)Nc2ccc(Cl)cc2Cl)c1` gave SR-BI DiI inh 104.7*, FN deposition inh 5.7, Efflux pump inh -0.2, SR-BI DiI-HDL act -104.6 and CaV13 FRET inh -2.5.
`CC1CCN(c2ccc(NC(=O)c3ccc([N+](=O)[O-])o3)cc2)CC1` gave SR-BI DiI inh 86.9*, FN deposition inh 18.7, Efflux pump inh 0.0, SR-BI DiI-HDL act -86.9 and CaV13 FRET inh -5.6.
Screening O=S(=O)(c1ccc(NC(=S)NN=Cc2ccccc2O)cc1)N1CCCCC1 returned SR-BI DiI inh 91.8*, FN deposition inh 13.6, SR-BI DiI-HDL act -91.8 and CaV13 FRET inh -6.4.
C[C@@H]1CCCCO[C@@H](CN(C)S(=O)(=O)c2ccc(Cl)cc2)[C@H](C)CN([C@@H](C)CO)C(=O)c2cc(NS(=O)(=O)c3ccccc3)ccc2O1 was read as FN deposition inh -10.7.
For CC(C)NC(=O)N(C)C[C@H]1Oc2ccc(NC(=O)CCN3CCOCC3)cc2C(=O)N([C@H](C)CO)C[C@@H]1C the results were SR-BI DiI inh -15.1, FN deposition inh 39.3*, Efflux pump inh -0.1, SR-BI DiI-HDL act 15.1 and CaV13 FRET inh -3.4.
`COc1ccc(/C(C)=N/NC(=O)c2cccc(S(=O)(=O)N3CCCC3)c2)c(O)c1` gave SR-BI DiI inh 102.6*, FN deposition inh 5.8, Efflux pump inh -0.1, SR-BI DiI-HDL act -102.6 and CaV13 FRET inh -3.1.
`COc1ccc(S(=O)(=O)N2CC[C@H]3[C@@H](CO)N(C)c4ccc(C5=CCCCC5)cc4[C@H]32)cc1` gave FN deposition inh -2.0.
For CC(=O)N(C)C[C@@H]1Oc2ccc(N)cc2CC(=O)N(C)C[C@@H]1C the results were FN deposition inh -13.1.
Screening O=C(Nc1ccccc1N1CCCC1)c1ccccc1F returned SR-BI DiI inh 23.4, FN deposition inh -11.9, Efflux pump inh -0.1, SR-BI DiI-HDL act -23.3 and CaV13 FRET inh 0.0.
O=C(NNC(=O)c1ccccc1OCc1ccc(F)cc1)c1ccccc1O was read as SR-BI DiI inh 124.6*, FN deposition inh -0.5, Efflux pump inh 0.5, SR-BI DiI-HDL act -124.6 and CaV13 FRET inh -6.0.
CCOC(=O)c1c(NC(=O)C2=C(C)NC(=S)NC2c2ccc(F)cc2)sc(C)c1C (configuration not stated) was read as SR-BI DiI inh 70.7*, FN deposition inh 5.6, Efflux pump inh 0.4, SR-BI DiI-HDL act -70.7 and CaV13 FRET inh -3.3.
Screening COc1ccccc1NC(=O)N[C@H]1CC[C@@H](CCNC(=O)Cc2ccccn2)O[C@@H]1CO returned FN deposition inh -7.4.
O=C(CC12CC3CC(CC(C3)C1)C2)NCc1ccc(F)cc1 was read as SR-BI DiI inh 83.4*, FN deposition inh -3.0, Efflux pump inh 0.0, SR-BI DiI-HDL act -83.4 and CaV13 FRET inh 12.9.
Screening COc1ccc(C2CC(c3ccccc3F)=NN2c2ccc(S(N)(=O)=O)cc2)cc1 (configuration not stated) returned SR-BI DiI inh -16.9, FN deposition inh -4.2, Efflux pump inh -0.2, SR-BI DiI-HDL act 16.9 and CaV13 FRET inh -7.5.
Screening CCOc1ccc2nc(NCCNC(=O)CC)c(C#N)cc2c1 returned SR-BI DiI inh 27.9, Efflux pump inh -0.1, SR-BI DiI-HDL act -27.9 and CaV13 FRET inh 33.1*.
Screening Cc1cccc(C(=O)Nc2cccc(C(=O)N/N=C/c3ccc4c(c3)OCO4)c2)c1 returned SR-BI DiI inh 55.0, FN deposition inh 1.1, Efflux pump inh 0.0, SR-BI DiI-HDL act -55.0 and CaV13 FRET inh -1.7.
Cn1c(-c2ccsc2)c(-c2cccs2)c2cc(-c3ccc4cc[nH]c4c3)ccc21 was read as SR-BI DiI inh 77.0*, FN deposition inh 12.0, Efflux pump inh 0.0, SR-BI DiI-HDL act -76.9 and CaV13 FRET inh -10.5.
For CCOC(=O)c1c(NC(=O)C2=C(C)NC(=S)NC2c2ccc(C)cc2)sc(C)c1C (configuration not stated) the results were SR-BI DiI inh 72.0*, FN deposition inh -12.6, Efflux pump inh 0.0, SR-BI DiI-HDL act -72.0 and CaV13 FRET inh -4.6.
Screening Cc1cc(C(=O)Nc2sc3c(c2C#N)CCC(C)C3)cs1 (configuration not stated) returned SR-BI DiI inh 75.2*, Efflux pump inh 0.0, SR-BI DiI-HDL act -75.2 and CaV13 FRET inh -9.1.
CC(=O)N(C)C[C@H]1Oc2c(NS(C)(=O)=O)cccc2C(=O)N(C)C[C@H]1C was read as FN deposition inh -10.5.
Screening COCC(=O)N(C)C[C@@H]1Oc2ncc(C#CCC3CCCC3)cc2C(=O)N([C@H](C)CO)C[C@H]1C returned FN deposition inh -7.4.
Screening Cc1ccc(C)c(NC(=O)C2(C)CC3c4ccccc4C2c2ccccc23)c1 (configuration not stated) returned Efflux pump inh -0.1.
`CO[C@@H]1CN(C)C(=O)c2ccc(NC(=O)Nc3cc(Cl)cc(Cl)c3)cc2OC[C@H](C)NC[C@@H]1C` gave FN deposition inh -3.0.
`Cc1cc(Cl)ccc1NC(=O)CCC(=O)N/N=C/c1cc([N+](=O)[O-])ccc1O` gave SR-BI DiI inh -10.2, Efflux pump inh -0.1, SR-BI DiI-HDL act 10.2 and CaV13 FRET inh -6.5.
`CN1Cc2c(N3CCOCC3)nc(SCc3ccccc3)c(C#N)c2CC1(C)C` gave SR-BI DiI inh -6.4, FN deposition inh 11.6, Efflux pump inh 1.1, SR-BI DiI-HDL act 6.4 and CaV13 FRET inh -3.0.
`Cc1noc(C)c1NC(=O)N1C[C@@H](O)COC[C@@H]2O[C@@H](CC(=O)N[C@@H]3CCN(Cc4ccccc4)C3)CC[C@H]21` gave FN deposition inh -4.2.
